NR2E3 ag-1: agonists of human NR2E3 nuclear receptor; CHO-S Gal4-NCOR/VP16-NR2E3 two-hybrid, luciferase; inhibition of corepressor binding, % at 3.98 µM; 360,000 compounds, 0.35% hits;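 active = inhibition above the mean of all tested compounds plus 3 SD, cut at about 70% in these data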;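 note: 0% = DMSO with NR2E3 transfected cells and 100% = cells lacking NR2E3 construct; higher means lower luciferase signal from less NR2E3 corepressor binding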
NR2E3 ag-2: activates human photoreceptor nuclear receptor NR2E3; Q9Y5X4; GST-NR2E3/biotin-RetCOR TR-FRET, 1536-well; inhibition of corepressor binding, % at 4.78 µM; 320,000 compounds, 0.12% hits;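 active = percent inhibition above the cutoff of mean plus 3 SD of all tested compounds, set per screening campaign, cut at about 20% in these data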;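 note: 0% = DMSO wells and 100% = biotin wells as full block of FRET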
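System: GST-tagged NR2E3 plus biotinylated RetCOR corepressor; Amount: 1.35 nM GST-tagged NR2E3 final; Dosing: single nominal compound dose of 4.8 µM; Schedule: 5 h incubation at 4 °C; Technique: TR-FRET with europium anti-GST and streptavidin-D2, 340 nm excitation; Controls: biotin wells as high control, 0.6% DMSO wells as low control.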
PG9 Ab binder: PG9 antibody binding by small molecule; TR-FRET gp120-PG9 antibody binding; 360,000 compounds, 0.43% hits; inhibition, % at 6.7 µM; AID 624416; in the data active = inhibition above about 8.5%
Rev-erbA mod: modulators of human Rev-erb alpha DNA binding; Rev-erbα–FITC-DNA binding, fluorescence polarization, 90 min; activity, % at 10 µM; 370,000 compounds, 0.79% hits; AID 1259318;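 active = activity above about 14%, limit read from the data; passing the limit was not always enough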;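 note: 0% = DMSO wells with 35 nM protein and 100% = DMSO wells with 750 nM protein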
VLA-4 inh: inhibition in a human VLA-4 binding assay; VLA-4 expressing cells, ligand binding flow cytometry; inhibition, % (about 7 µM as worked out from the volumes in the protocol); 330,000 compounds, 0.2% hits; in the data active = inhibition above about 50%
Target sequence (P13612 whole entry, looked up): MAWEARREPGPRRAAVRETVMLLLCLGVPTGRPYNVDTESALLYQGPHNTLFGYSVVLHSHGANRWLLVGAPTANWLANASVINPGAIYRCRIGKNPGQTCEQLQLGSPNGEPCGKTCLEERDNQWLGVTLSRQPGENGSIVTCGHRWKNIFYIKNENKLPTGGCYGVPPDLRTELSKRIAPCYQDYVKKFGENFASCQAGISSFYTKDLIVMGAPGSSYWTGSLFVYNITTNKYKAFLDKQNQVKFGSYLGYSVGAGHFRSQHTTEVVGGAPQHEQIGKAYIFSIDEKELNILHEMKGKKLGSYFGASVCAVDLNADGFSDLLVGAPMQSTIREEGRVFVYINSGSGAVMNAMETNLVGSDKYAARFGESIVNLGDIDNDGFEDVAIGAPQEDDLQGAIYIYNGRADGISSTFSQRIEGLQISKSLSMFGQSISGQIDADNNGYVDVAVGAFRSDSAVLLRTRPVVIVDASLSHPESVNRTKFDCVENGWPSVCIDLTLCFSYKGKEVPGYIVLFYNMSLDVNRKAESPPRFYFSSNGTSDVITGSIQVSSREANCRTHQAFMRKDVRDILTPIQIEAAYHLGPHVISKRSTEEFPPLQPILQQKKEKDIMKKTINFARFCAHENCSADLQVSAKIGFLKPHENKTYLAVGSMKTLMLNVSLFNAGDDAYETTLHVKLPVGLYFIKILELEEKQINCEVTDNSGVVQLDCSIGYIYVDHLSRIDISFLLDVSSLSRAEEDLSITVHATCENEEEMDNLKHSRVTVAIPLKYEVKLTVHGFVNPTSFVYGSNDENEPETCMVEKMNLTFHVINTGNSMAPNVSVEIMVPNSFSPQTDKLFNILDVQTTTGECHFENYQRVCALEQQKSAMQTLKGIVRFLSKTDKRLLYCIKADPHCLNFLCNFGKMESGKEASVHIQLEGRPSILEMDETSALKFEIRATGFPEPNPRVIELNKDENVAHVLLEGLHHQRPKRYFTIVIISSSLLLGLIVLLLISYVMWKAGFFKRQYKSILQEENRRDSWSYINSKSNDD
NR2E3 ag confirm: NR2E3 (human) agonism, confirmation. shares compounds with NR2E3 ag-2. cell-free NR2E3 corepressor release, TR-FRET, 5 h. activation (reported as inhibition), % at 3.98 µM. 360 compounds, 39% hits; in the data active = activation above about 20%
PPARg-NCOR2 ctr: releases PPARgamma from NCOR2 in NR2E3 counter-screen. 360 compounds, 45% hits. AID 504787. shares compounds with NR2E3 ag-2. TR-FRET PPARg-NCOR2 coregulator interaction, biochemical. inhibition, % at 3.98 µM; in the data active = inhibition above about 20%;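 note: 0% = DMSO vehicle and 100% = wells without protein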
Starred values were filed as active, the others as inactive; . = no result given. Hits are enriched below; roughly 1.6% of the tested compounds scored in any of these assays.

SMILES	NR2E3 ag-1	NR2E3 ag-2	PG9 Ab binder	Rev-erbA mod	VLA-4 inh	NR2E3 ag confirm	PPARg-NCOR2 ctr
O=c1[nH]c(Nc2ccccc2Cl)cc2ccccc12	-39	1	-1	-11	17	.	.
Cc1cc(C)c(C(=O)COC(=O)CN2C(=O)NC3(CCCC3)C2=O)cc1C	3	.	1	1	-8	.	.
O=c1c2ccccc2n(Cc2ccccc2)n1[C@@H](Cc1ccccc1)Cn1cc(-c2ccc(-c3ccccc3)cc2)nn1	.	.	.	-3	.	.	.
CCNC(=O)Cn1cc(C(F)(F)F)cc(Cl)c1=O	-24	-3	-1	7	0	.	.
Cc1ccccc1Nc1cc2ccccc2c(=O)[nH]1	13	25*	.	.	8	16	10
COc1ccc(CCN2C(=O)C(O)=C(C(=O)c3ccco3)C2c2cccs2)cc1OC (centres undefined)	9	24*	4	2	2	18	14
Cc1c(NC(=O)C2CCCN(S(=O)(=O)c3ccccc3[N+](=O)[O-])C2)c(=O)n(-c2ccccc2)n1C (centres undefined)	.	.	.	-1	.	.	.
COC(=O)Cn1nc(-c2ccccc2)c2cccc(C(F)(F)F)c21	.	.	.	0	.	.	.
Cc1cccc(Cl)c1NC(=S)NN	-29	2	-3	2	2	.	.
O=S(=O)(NCc1cccs1)c1cccc(S(=O)(=O)N2CCCCC2)c1	-11	34*	2	4	0	-6	-6
COc1ccc(C(=O)NCC(=O)Nc2ccc(F)cc2)cc1OC	4	2	-1	0	-2	.	.
CCCCC(=O)Nc1ncc(Br)s1	16	32*	.	5	4	-2	-4
CCc1nnc(NC(=O)c2sc3nc4cc(C)ccc4cc3c2N)s1	-35	37*	-10	-2	-54	-9	-5
Cn1c(N)c(C(=O)CSc2nc(C3CC3)n(-c3ccccc3)n2)c(=O)[nH]c1=O	1	24*	-2	3	-3	-16	-3
COCCNC(=O)c1nn2c(C(F)(F)F)cc(-c3ccccc3)nc2c1Br	2	.	1	-4	.	.	.
COC(=O)[C@]12C[C@H](CC(=O)NCC3CCCCC3)C(=O)N(Cc3ccccc3)C1=C[C@H](C1CCCC1)O[C@@H]2C	.	.	1	0	.	.	.
O=C(O)c1ccc(-n2cccc2/C=C2/SC(=O)N(CC(=O)N3CCCC3)C2=O)cc1	-54	21*	-2	-20	22	18	6
CCc1cc2c(=O)n(-c3ccccc3)c(=S)[nH]c2s1	-5	23*	2	-3	7	1	-2
O=c1cc(OCc2ccccc2)cc[nH]1	12	50*	1	-5	35	40*	15
COc1ccc(OC)c(C2C(C(=O)c3cc4ccccc4o3)=C(O)C(=O)N2c2cc(C)on2)c1 (centres undefined)	-28	24*	6	-5	10	17	11
Cc1oc2c(c1C(=O)NCc1cccnc1)C(=O)c1ccccc1C2=O	.	22*	.	.	-15	19	0
Cc1ccc(NS(=O)(=O)c2ccc(NC(=O)c3cccs3)cc2)c(C)c1	3	0	2	5	6	.	.
Nc1c(C(=O)NCCc2ccccc2)sc2nc(N3CCOCC3)c3c(c12)CCCC3	0	27*	7	-4	-9	3	3
C=C1c2cccc(O)c2C(O)=C2C(=O)[C@]3(O)C(O)=C(C(N)=O)C(=O)[C@@H](N(C)C)[C@@H]3[C@@H](O)[C@H]12	-22	31*	1	-41	-8	1	1
CN(CC(=O)Nc1cccc(F)c1)C(=O)c1cccc(S(=O)(=O)N2CCN(c3ccccc3)CC2)c1	26	-3	-2	-3	3	.	.
COc1ccccc1NC(=O)CSc1nnnn1-c1ccccc1OC	-21	1	-1	4	16	.	.
COC(=O)C[C@H]1CC[C@@H]2[C@@H](COc3ccc(NC(=O)c4ccno4)cc3C(=O)N2C)O1	.	.	.	1	.	.	.
CSCC[C@H](N)C(=O)NC[C@H]1O[C@@H](n2cnc3c(N)ncnc32)[C@H](O)[C@@H]1O	-4	.	0	3	.	.	.

Screening results (PubChem)
